According to ChEMBL document CHEMBL1156906, “Synthesis and structure-activity relationship of botryllamides that block the ABCG2 multidrug transporter” (Bioorg Med Chem Lett, 2010):

Target: T1, Broad substrate specificity ATP-binding cassette transporter ABCG2 (Homo sapiens, UniProt Q9UNQ0)
T1 sequence (Q9UNQ0 whole entry): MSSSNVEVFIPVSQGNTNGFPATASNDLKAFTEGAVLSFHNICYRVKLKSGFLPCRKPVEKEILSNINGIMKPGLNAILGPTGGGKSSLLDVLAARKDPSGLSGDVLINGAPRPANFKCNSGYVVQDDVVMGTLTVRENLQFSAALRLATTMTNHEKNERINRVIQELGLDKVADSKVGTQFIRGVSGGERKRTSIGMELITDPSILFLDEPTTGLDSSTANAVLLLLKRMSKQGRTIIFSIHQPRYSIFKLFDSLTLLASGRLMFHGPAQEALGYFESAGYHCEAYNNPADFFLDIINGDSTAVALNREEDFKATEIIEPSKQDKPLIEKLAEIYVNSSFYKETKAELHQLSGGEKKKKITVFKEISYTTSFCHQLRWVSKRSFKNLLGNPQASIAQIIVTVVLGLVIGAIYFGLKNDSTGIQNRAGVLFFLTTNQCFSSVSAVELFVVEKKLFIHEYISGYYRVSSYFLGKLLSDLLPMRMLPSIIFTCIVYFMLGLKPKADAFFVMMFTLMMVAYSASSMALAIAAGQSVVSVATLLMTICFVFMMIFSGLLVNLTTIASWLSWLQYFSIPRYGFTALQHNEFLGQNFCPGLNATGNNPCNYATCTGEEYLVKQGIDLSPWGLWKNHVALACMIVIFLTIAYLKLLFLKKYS
Experiment: Inhibition of ABCG2 expressed in human NCI-H460/MX20 cells assessed as accumulation of ABCG2 substrate pheophorbide-A
Assay type: cell-based
How it was run: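 Cell-based assay in cells overexpressing ABCG2, measuring intracellular accumulation of the fluorescent ABCG2 substrate pheophorbide-a. Medium removed and cells washed with PBS before reading intracellular fluorescence. […] IC50 reported ± SD.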

Structure (SMILES) | IC50
COC(Cc1ccc(O)cc1)C(=O)N/C=C/c1ccc(O)cc1 (configuration not stated) | > 100 µM
O=C(/C=C/c1ccc(O)cc1)N/C=C/c1ccc(O)cc1 | > 100 µM
CO/C(=C\c1cc(Br)c(O)c(Br)c1)C(=O)N/C=C/c1ccc(OC(C)=O)cc1 | 23.2 µM
CO/C(=C\c1ccc(OCc2ccccc2)cc1)C(=O)N/C=C/c1ccc(O)cc1 | > 100 µM
CO/C(=C\c1cc(Br)c(O)c(Br)c1)C(=O)N/C=C/c1ccc(O)cc1 | 11.1 µM
COC(Cc1ccc(O)cc1)C(=O)NCCc1ccc(O)cc1 (configuration not stated) | > 100 µM

Next, values leading:

IC50 | Structure (SMILES)
18.8 µM | CO/C(=C\c1ccc(O)c(O)c1)C(=O)N/C=C/c1ccc(O)cc1
25.2 µM | CO/C(=C\c1ccc(O)cc1)C(=O)NCCc1ccc(O)cc1
15.4 µM | CO/C(=C\c1ccccc1)C(=O)N/C=C/c1ccc(O)cc1
6.4 µM | CO/C(=C\c1ccc(OC)cc1)C(=O)N/C=C/c1ccc(O)cc1
> 100 µM | CO/C(=C\c1ccc(O)cc1)C(=O)NCC(O)c1ccc(O)cc1 (configuration not stated)
> 100 µM | CO/C(=C\c1ccc(O)cc1)C(=O)O
